In brackets after ≈: the same amount, converted by molar mass. Activity calls are given as the source filed them. The calls are words filed in the database; no cut-off is given here.
Legend:
Escherichia coli [1] = assay: Antimicrobial activity against Escherichia coli NCIM 2065 at 500 ug/disk after 24 hrs by disk diffusion method; assay type: functional; settings: NCIM 2065, 24 h, read-out: DIZ
Procedure, shortened: (§1)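 Disc diffusion on Mueller–Hinton agar. 100 µl of bacterial suspension at 10⁸ CFU/ml is spread on the plate. Discs carry test compounds at two loadings, dissolved in DMSO; DMSO alone serves as negative control. Ofloxacin disc is the positive reference. Plates are incubated at 37 °C for 24 h, and the inhibition zone diameter is measured.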

Pseudomonas aeruginosa [2] = assay: Antimicrobial activity against Pseudomonas aeruginosa NCIM 2200 at 500 ug/disk after 24 hrs by disk diffusion method; assay type: functional
Procedure, shortened: (§2)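 Disc diffusion. 100 µl of bacterial suspension at 10⁸ CFU/ml was spread on Mueller–Hinton agar. Discs loaded with test compound dissolved in DMSO were placed on the lawn, with a DMSO-only disc as negative control. Plates were incubated at 37 °C for 24 h, and the inhibition zone diameter was measured.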

Aspergillus parasiticus [3] = assay: Antimicrobial activity against Aspergillus parasiticus NCIM 904 at 500 ug/disk after 72 hrs by disk diffusion method; assay type: functional; settings: NCIM 904, 72 h, read-out: DIZ
Procedure, shortened: (§3)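 Disc diffusion on Sabouraud's dextrose agar. 100 µl of fungal suspension at 10⁶ CFU/ml is spread on the plate. Discs carry test compounds at two loadings in DMSO; DMSO alone is the negative control. Clotrimazole disc is the positive reference. Plates are incubated at 27 °C for 72 h, and the zone of inhibition diameter is measured.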

Trichoderma viride [4] = assay: Antimicrobial activity against Trichoderma viride NCIM 1195 at 500 ug/disk after 72 hrs by disk diffusion method; assay type: functional; settings: NCIM 1195, 72 h, read-out: DIZ
Procedure, shortened: (§4)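 Fungal disc diffusion. 100 µl of suspension at 10⁶ CFU/ml was spread on Sabouraud's dextrose agar. Discs carrying test compound in DMSO were applied, with a DMSO-only disc as negative control. Plates were incubated at 27 °C for 72 h, and the zone of inhibition diameter was measured.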

Staphylococcus [5] = assay: Antimicrobial activity against Staphylococcus albus NCIM 2178 at 1000 ug/disk after 24 hrs by disk diffusion method; assay type: functional; procedure, shortened: as §2
Staphylococcus [6] = assay: Antimicrobial activity against Staphylococcus albus NCIM 2178 at 500 ug/disk after 24 hrs by disk diffusion method; assay type: functional; procedure, shortened: as §2
Salmonella typhimurium [7] = assay: Antimicrobial activity against Salmonella Typhimurium NCIM 2501 at 1000 ug/disk after 24 hrs by disk diffusion method; assay type: functional, Salmonella enterica subsp. enterica serovar Typhimurium; procedure, shortened: as §2
Trichoderma viride [8] = assay: Antimicrobial activity against Trichoderma viride NCIM 1195 at 1000 ug/disk after 72 hrs by disk diffusion method; assay type: functional; settings: NCIM 1195, 72 h, read-out: DIZ; procedure, shortened: as §4
Aspergillus flavus [9] = assay: Antimicrobial activity against Aspergillus flavus NCIM 902 at 500 ug/disk after 72 hrs by disk diffusion method; assay type: functional; settings: NCIM 902, 72 h, read-out: DIZ; procedure, shortened: as §3
Lipomyces lipofer [10] = assay: Antimicrobial activity against Lipomyces lipofer NCIM 3252 at 500 ug/disk after 72 hrs by disk diffusion method; assay type: functional; procedure, shortened: as §3
Pseudomonas aeruginosa [11] = assay: Antimicrobial activity against Pseudomonas aeruginosa NCIM 2200 at 1000 ug/disk after 24 hrs by disk diffusion method; assay type: functional; procedure, shortened: as §1
Penicillium chrysogenum [12] = assay: Antimicrobial activity against Penicillium chrysogenum NCIM 707 at 500 ug/disk after 72 hrs by disk diffusion method; assay type: functional; procedure, shortened: as §3
Escherichia coli [13] = assay: Antimicrobial activity against Escherichia coli NCIM 2065 at 1000 ug/disk after 24 hrs by disk diffusion method; assay type: functional; settings: NCIM 2065, 24 h, read-out: DIZ; procedure, shortened: as §1
Klebsiella aerogenes = assay: Antimicrobial activity against Klebsiella aerogenes NCIM 2239 at 500 ug/disk after 24 hrs by disk diffusion method; assay type: functional; procedure, shortened: as §1
Proteus vulgaris [14] = assay: Antimicrobial activity against Proteus vulgaris NCIM 2027 at 500 ug/disk after 24 hrs by disk diffusion method; assay type: functional; procedure, shortened: as §1
[15] = tested on: Rhodococcus corynebacterioides; assay: Antimicrobial activity against Corynebacterium rubrum NCIM 2252 at 1000 ug/disk after 24 hrs by disk diffusion method; assay type: functional; settings: Rhodococcoides corynebacterioides; procedure, shortened: as §1
Escherichia coli [16] = assay: Antimicrobial activity against Escherichia coli NCIM 2065 after 24 hrs by serial dilution method; assay type: functional; settings: NCIM 2065, 24 h
Procedure, shortened: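 Broth dilution MIC in nutrient broth, run only for organisms found sensitive in disc diffusion. Compounds are two-fold serially diluted in 1 ml sterile broth per tube, spanning 3.9 to 1000. Inoculated tubes are incubated at 37 °C for 24 h.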

Aliivibrio fischeri [17] = assay: Antimicrobial activity against Vibrio fischeri NCIM 2154 after 24 hrs by serial dilution method; assay type: functional; settings: NCIM 2154, 24 h
Salmonella typhimurium [18] = assay: Antimicrobial activity against Salmonella Typhimurium NCIM 2501 at 500 ug/disk after 24 hrs by disk diffusion method; assay type: functional, Salmonella enterica subsp. enterica serovar Typhimurium; procedure, shortened: as §2
Rhodotorula mucilaginosa [19] = assay: Antimicrobial activity against Rhodotorula rubra NCIM 3174 at 1000 ug/disk after 72 hrs by disk diffusion method; assay type: functional; settings: NCIM 3174, 72 h, read-out: DIZ; procedure, shortened: as §4
Penicillium chrysogenum [20] = assay: Antimicrobial activity against Penicillium chrysogenum NCIM 707 at 1000 ug/disk after 72 hrs by disk diffusion method; assay type: functional; settings: NCIM 707, 72 h, read-out: DIZ; procedure, shortened: as §3
Aliivibrio fischeri [21] = assay: Antimicrobial activity against Vibrio fischeri NCIM 2154 at 1000 ug/disk after 24 hrs by disk diffusion method; assay type: functional; procedure, shortened: as §2
Lipomyces lipofer [22] = assay: Antimicrobial activity against Lipomyces lipofer NCIM 3252 at 1000 ug/disk after 72 hrs by disk diffusion method; assay type: functional; procedure, shortened: as §3
Bacillus cereus = assay: Antimicrobial activity against Bacillus cereus NCIM 2155 at 1000 ug/disk after 24 hrs by disk diffusion method; assay type: functional; settings: NCIM 2155, 24 h, read-out: DIZ; procedure, shortened: as §1
Rhodotorula mucilaginosa [23] = assay: Antimicrobial activity against Rhodotorula rubra NCIM 3174 at 500 ug/disk after 72 hrs by disk diffusion method; assay type: functional; settings: NCIM 3174, 72 h, read-out: DIZ; procedure, shortened: as §4
Aspergillus flavus [24] = assay: Antimicrobial activity against Aspergillus flavus NCIM 902 after 72 hrs by serial dilution method; assay type: functional; settings: NCIM 535, 72 h, in the assay text read “NCIM 535” for “NCIM 902”
Procedure, shortened: (§5)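 MIC by broth dilution in Sabouraud's dextrose broth, only for fungi sensitive in disc diffusion. Two-fold serial dilutions of compounds are made in 1 ml broth per tube, range 3.9 to 1000. Inoculated tubes are incubated at 27 °C for 72 h.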

Proteus vulgaris [25] = assay: Antimicrobial activity against Proteus vulgaris NCIM 2027 at 1000 ug/disk after 24 hrs by disk diffusion method; assay type: functional; procedure, shortened: as §1
Aliivibrio fischeri [26] = assay: Antimicrobial activity against Vibrio fischeri NCIM 2154 at 500 ug/disk after 24 hrs by disk diffusion method; assay type: functional; procedure, shortened: as §2
Aspergillus flavus [27] = assay: Antimicrobial activity against Aspergillus flavus NCIM 902 at 1000 ug/disk after 72 hrs by disk diffusion method; assay type: functional; settings: NCIM 902, 72 h, read-out: DIZ; procedure, shortened: as §3
[28] = tested on: Rhodococcus corynebacterioides; assay: Antimicrobial activity against Corynebacterium rubrum NCIM 2252 at 500 ug/disk after 24 hrs by disk diffusion method; assay type: functional; settings: Rhodococcoides corynebacterioides; procedure, shortened: as §1
Bacillus subtilis = assay: Antimicrobial activity against Bacillus subtilis NCIM 2063 at 500 ug/disk after 24 hrs by disk diffusion method; assay type: functional; procedure, shortened: as §1
Aspergillus fumigatus = assay: Antimicrobial activity against Aspergillus fumigatus NCIM 902 at 500 ug/disk after 72 hrs by disk diffusion method; assay type: functional; procedure, shortened: as §3
Aspergillus parasiticus [29] = assay: Antimicrobial activity against Aspergillus parasiticus NCIM 904 after 72 hrs by serial dilution method; assay type: functional; settings: NCIM 904, 72 h; procedure, shortened: as §5
[30] = Salmonella enterica, NCIM 2501, 24 h, read-out: DIZ
[31] = Salmonella enterica subsp. enterica serovar Typhimurium

| Compound | zone of inhibition at 500 µg/disc (Escherichia coli [1]) [mm] | diameter of the inhibition zone (DIZ) (Pseudomonas aeruginosa [2]) | zone of inhibition at 500 µg/disc (Aspergillus parasiticus [3]) [mm] | zone of inhibition at 500 µg/disc (Trichoderma viride [4]) [mm] | diameter of the inhibition zone (DIZ) (Staphylococcus [5]) | diameter of the inhibition zone (DIZ) (Staphylococcus [6]) | zone of inhibition at 1000 µg/disc (Trichoderma viride [8]) [mm] | zone of inhibition at 500 µg/disc (Aspergillus flavus [9]) [mm] | diameter of the inhibition zone (DIZ) (Lipomyces lipofer [10]) | diameter of the inhibition zone (DIZ) (Pseudomonas aeruginosa [11]) | zone of inhibition at 1000 µg/disc (Escherichia coli [13]) [mm] | diameter of the inhibition zone (DIZ) (Klebsiella aerogenes) | diameter of the inhibition zone (DIZ) (Proteus vulgaris [14]) | MIC (Escherichia coli [16]) [µg/mL] | zone of inhibition at 1000 µg/disc (Rhodotorula mucilaginosa [19]) [mm] | zone of inhibition at 1000 µg/disc (Penicillium chrysogenum [20]) [mm] | zone of inhibition at 1000 µg/disc (Bacillus cereus) [mm] | zone of inhibition at 500 µg/disc (Rhodotorula mucilaginosa [23]) [mm] | MIC (Aspergillus flavus [24]) [µg/mL] | diameter of the inhibition zone (DIZ) (Proteus vulgaris [25]) | other results |
| --- | --- | --- | --- | --- | --- | --- | --- | --- | --- | --- | --- | --- | --- | --- | --- | --- | --- | --- | --- | --- | --- |
| CC1(C)CC(=O)C2=C(C1)Nc1c(ccc3ccccc13)C2c1cccc(Cl)c1 (stereo not given) | 7 | inactive | 11 | 10 | inactive | inactive | 13 | 9 | inactive | inactive | 8 | inactive | inactive | 125 (≈ 322 µM) | 9 | 10 | 10 | 7 | 62.5 (≈ 161 µM) | inactive | zone of inhibition at 1000 µg/disc (Salmonella typhimurium [7]; [30]): 10 mm; zone of inhibition at 500 µg/disc (Penicillium chrysogenum [12]; NCIM 707, 72 h, read-out: DIZ): 7 mm; zone of inhibition at 1000 µg/disc ([15]; NCIM 2252, 24 h, read-out: DIZ): 8 mm; MIC (Aliivibrio fischeri [17]): 125 µg/mL (≈ 322 µM); zone of inhibition at 500 µg/disc (Salmonella typhimurium [18]; [30]): 8 mm; zone of inhibition at 1000 µg/disc (Aliivibrio fischeri [21]; NCIM 2154, 24 h, read-out: DIZ): 9 mm; zone of inhibition at 1000 µg/disc (Lipomyces lipofer [22]; NCIM 3252, 72 h, read-out: DIZ): 8 mm; zone of inhibition at 500 µg/disc (Aliivibrio fischeri [26]; NCIM 2154, 24 h, read-out: DIZ): 7 mm; zone of inhibition at 1000 µg/disc (Aspergillus flavus [27]): 10 mm; zone of inhibition at 500 µg/disc ([28]; NCIM 2252, 24 h, read-out: DIZ): 7 mm; diameter of the inhibition zone (DIZ) (Bacillus subtilis): inactive; diameter of the inhibition zone (DIZ) (Aspergillus fumigatus): inactive; MIC (Aspergillus parasiticus [29]): 31.2 µg/mL (≈ 80.4 µM) |
| O=C1CCCC2=C1C(c1ccccc1O)c1ccc3ccccc3c1N2 (stereo not given) | 8 | inactive | 9 | 9 | inactive | inactive | 10 | 8 | inactive | inactive | 9 | inactive | inactive | 125 (≈ 366 µM) | 13 | 9 | 8 | 11 | 31.2 (≈ 91.4 µM) | inactive | diameter of the inhibition zone (DIZ) (Salmonella typhimurium [7]; [31]): inactive; diameter of the inhibition zone (DIZ) (Penicillium chrysogenum [12]): inactive; diameter of the inhibition zone (DIZ) [15]: inactive; diameter of the inhibition zone (DIZ) (Salmonella typhimurium [18]; [31]): inactive; diameter of the inhibition zone (DIZ) (Aliivibrio fischeri [21]): inactive; diameter of the inhibition zone (DIZ) (Lipomyces lipofer [22]): inactive; diameter of the inhibition zone (DIZ) (Aliivibrio fischeri [26]): inactive; zone of inhibition at 1000 µg/disc (Aspergillus flavus [27]): 11 mm; diameter of the inhibition zone (DIZ) [28]: inactive; zone of inhibition at 500 µg/disc (Bacillus subtilis; NCIM 2063, 24 h, read-out: DIZ): 8 mm; diameter of the inhibition zone (DIZ) (Aspergillus fumigatus): inactive; MIC (Aspergillus parasiticus [29]): 62.5 µg/mL (≈ 183 µM) |
